Screens (PubChem)
In the library only some 3.7% were active in any assay of this set; here they are far more common.
KCNQ1 inh – blocks the human KCNQ1 potassium channel; P51787; CHO-K1 KCNQ1, FluxOR thallium flux fluorescence; active compounds read high; B-score at 10 µM; hit rate 1.3% among 310,000; AID 2642;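 active = compounds whose thallium flux B-score, printed positive for inhibition, exceeds three library SD while starting fluorescence stays within three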;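 note: channel opened by potassium depolarization with thallium stimulus after 20 min compound exposure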
KCNK9 block – blocks the human KCNK9 two-pore domain potassium channel; Q9NPC2; HEK293 KCNK9, FluxOR thallium flux fluorescence; active compounds read low; B-score at 10 µM; hit rate 1.2% among 310,000;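 active = ratio B-score over 3 SD below the library mean, with starting fluorescence within 5 SD of its mean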;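 note: negative B-score means less thallium flux so channel inhibition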
Kir21 inh – inhibitors of mouse Kir2.1 inward-rectifier potassium channel | P35561 | HEK293-Kir2.1, FluxOR thallium flux fluorescence; active compounds read low | B-score at 10 µM | hit rate 0.85% among 310,000 | AID 1672;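 active = fluorescence ratio B-score at or below minus 3 SD of library scores, with starting-brightness B-score within 2 SD, cut at about -4.2 in these data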;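 note: channel flux triggered by added potassium and thallium sulfate stimulus; B-score of peak minus minimum fluorescence over baseline after thallium stimulus; more negative B-score means stronger Kir2.1 block with less thallium influx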
Target sequence (P35561 whole entry, looked up): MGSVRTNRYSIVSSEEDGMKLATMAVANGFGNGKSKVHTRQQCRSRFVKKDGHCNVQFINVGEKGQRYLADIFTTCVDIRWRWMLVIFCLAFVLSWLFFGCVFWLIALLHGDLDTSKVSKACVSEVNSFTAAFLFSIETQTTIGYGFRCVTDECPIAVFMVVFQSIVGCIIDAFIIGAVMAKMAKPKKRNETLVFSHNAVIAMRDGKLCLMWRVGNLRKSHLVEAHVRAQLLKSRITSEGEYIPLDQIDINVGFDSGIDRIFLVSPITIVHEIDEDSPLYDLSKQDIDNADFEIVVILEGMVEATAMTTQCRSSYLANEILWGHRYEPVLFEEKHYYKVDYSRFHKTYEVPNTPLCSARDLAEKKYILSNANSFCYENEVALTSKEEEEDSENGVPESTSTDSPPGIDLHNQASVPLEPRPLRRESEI
hERG rescue – shields human hERG channel from block by proarrhythmic agents; activation (rescue from dofetilide block), less the hit threshold, % at 10 µM; CHO-hERG, FluxOR thallium flux, dofetilide IC70 present; AID 1511; hit rate 0.51% among 310,000;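 active = activation above the mean of controls blocked by dofetilide plus 5 SD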;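 note: thallium influx through hERG after potassium depolarization seen as dye fluorescence rise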
KCNK3 block – human KCNK3 channel inhibition, primary screen; O14649; CHO-KCNK3 thallium flux, FluxOR fluorescence; active compounds read low; B-score at 10 µM; hit rate 0.84% among 340,000; AID 602410;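 active = B-score under library mean minus 4 SD, starting fluorescence ratio at most library mean plus 5 SD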;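 note: more negative B-score means stronger inhibition of thallium flux through KCNK3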
KCNQ1 act – potentiators or activators of human KCNQ1 potassium channel. hit rate 0.35% among 310,000. B-score at 10 µM. AID 2648. CHO-K1 KCNQ1, thallium flux FluxOR fluorescence; active compounds read high;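 active = fluorescence ratio B-score, a plate-corrected score, at least three library SD, with initial intensity B-score within 5 SD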
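Medium – assay buffer, equal DMSO in all wells · Material – CHO-K1 cell line with stable KCNQ1 potassium channel expression · Signal – kinetic FluxOR thallium fluorescence, 10-s 1-Hz baseline, 110-s post-stimulus read · Compound – single concentration per compound, DMSO matched to controls · Schedule – 37 °C overnight plating, 90-min dark dye load, 20-min compound pretreatment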
KCNK9 block conf – confirmation of human KCNK9 potassium channel inhibitors | hit rate 43% among 4,900 | shares compounds with KCNK9 block | inhibition, % at 10 µM | AID 492992 | HEK293 KCNK9 cells, FluxOR thallium flux fluorescence;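 active = thallium signal inhibited by more than 5 SD of the compound-free buffer control wells, on both duplicate plates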
Kir2-1 spec – selectivity of KCNK9 modulators against mouse Kir2.1; shares compounds with KCNK9 block; Kir2.1 cells, FluxOR thallium flux fluorescence; inhibition, % at 10 µM; hit rate 4% among 4,900; AID 492993;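 active = thallium signal drop more than 5 SD beyond the mean of the no-compound control wells, seen in both duplicate plates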;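 note: signal is fluorescence rise after thallium addition divided by baseline fluorescence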
HEK293 Tl ctr – non-induced cell nonspecific activity of KCNK9 modulators; shares compounds with KCNK9 block; inhibition, % at 10 µM; non-induced KCNK9-HEK293, FluxOR thallium flux; hit rate 40% among 4,900;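 active = thallium signal drop beyond 5 SD of the untreated control mean, on both duplicate plates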
Numbers stand for hits; 0 = inactive; - = no result given.

SMILES	KCNQ1 inh	KCNK9 block	Kir21 inh	hERG rescue	KCNK3 block	KCNQ1 act	KCNK9 block conf	Kir2-1 spec	HEK293 Tl ctr
CCC1Oc2ccc(C)cc2N(CC(=O)N(Cc2ccc(C)o2)C2CCCC2)C1=O (stereo not given)	0	0	0	0	0	0	0	0	34%
CCOC(=O)Cc1c(C)nc2c(-c3ccccc3)c(C)nn2c1C	0	0	0	0	0	0	0	0	0
O=C(/C=C/c1ccccc1)NC(NC(=S)Nc1ccc(Cl)cc1Cl)C(Cl)(Cl)Cl (stereo not given)	0	0	0	0	0	0	0	0	0
Cn1cc(CN2CCC(O)CC2)c(-c2ccc(Oc3ccccc3)cc2)n1	0	0	0	0	0	0	-	-	-
Cc1ccc(/C=N/N2CCN(Cc3cccc4ccccc34)CC2)o1	0	0	0	0	0	0	0	0	0
CCOC(=O)C1(CCOc2ccccc2)CCN(Cc2ccc(F)c(OC)c2)CC1	0	0	0	0	0	0	0	0	0
COc1ccc(OC)c(S(=O)(=O)N2CCC(C(=O)Nc3cc(C)ccc3C)CC2)c1	0	-10	0	0	0	0	0	0	0
O=c1[nH]c(SCc2nc3ccccc3n2Cc2ccccc2)nc2ccccc12	0	0	0	0	0	0	-	-	-
CCc1nnc(NC(=O)C2Cc3ccccc3CN2S(=O)(=O)c2c(C)c(C)cc(C)c2C)s1 (stereo not given)	0	-13	0	0	0	0	0	0	32%
O=[N+]([O-])c1cccc2ccc(/C=C/c3ccc(F)cc3)nc12	0	-13	0	0	0	0	48%	0	32%
O=C(O)c1ccc(N/N=C/C=C/c2ccc([N+](=O)[O-])o2)cc1	0	0	0	0	0	0	-	-	-
CC(C)Cn1c(SC(C)C(=O)Nc2ccc3c(c2)OCCO3)nc2ccccc2c1=O (stereo not given)	0	-8.46	0	0	0	0	0	0	0
Cc1cccc(C(=O)NN2S(=O)(=O)c3ccccc3S2(=O)=O)c1	0	0	0	0	0	0	-	-	-
CCOC(=O)CC1C(=O)NCCN1c1nc2ccc(C)cn2c(=O)c1/C=C1\SC(=S)N(CC(C)C)C1=O (stereo not given)	8	-9.9	0	0	0	0	46%	43%	62%
CC(=O)C1=C(O)C(=O)N(c2nccs2)C1c1ccccc1 (stereo not given)	0	0	0	0	0	0	-	-	-
COc1ccc(Oc2ccc(/C=C/C(=O)c3ccc(O)cc3)cc2[N+](=O)[O-])cc1	0	0	0	0	0	0	-	-	-
COC(C[C@@H]1O[C@@H]1[C@H](O)[C@@H](C)OCc1ccccc1)OC	0	0	0	0	0	0	-	-	-
CCN(CC)c1ccc(C=C2C(=O)OC(c3ccccc3)OC2=O)cc1 (stereo not given)	0	0	0	0	0	0	-	-	-
COc1ccccc1NC(=O)N1CCCC1C(=O)Nc1ccc2c(c1)OCO2 (stereo not given)	0	0	0	0	0	0	-	-	-
CCn1c(=NC(=O)CSC(C)=O)sc2cc(OC)ccc21	0	-14	0	0	0	0	60%	0	32%
CCOC(=O)c1c(Cc2cccc(Cl)c2)c[nH]c1C	6	-10	0	0	0	0	68%	0	28%
c1cnc(SCCOc2cccc3ccccc23)nc1	0	-9.91	0	0	0	0	48.0%	0	38.0%
Cn1nc(-c2ccc(N3CCCCC3)c(NC(=O)c3ccco3)c2)c2ccccc2c1=O	0	-15	0	0	0	0	73.0%	0	36.0%
COc1cc(-c2c(-c3ccc4c(c3)OCO4)noc2-c2ccsc2)ccc1F	0	-11	0	0	0	0	56%	0	36%
CC(C)Cc1ccc(C(C)C(=O)OCC(=O)c2c[nH]c3ccccc23)cc1 (stereo not given)	0	-10	0	0	0	0	24%	0	42%
SMILES	KCNQ1 inh	KCNK9 block	Kir21 inh	hERG rescue	KCNK3 block	KCNQ1 act	KCNK9 block conf	Kir2-1 spec	HEK293 Tl ctr
Fc1ccc(CN2CCC(Cc3ccccc3)CC2)cc1F	0	0	0	0	0	0	-	-	-
COc1cc(C)ccc1OCCOCCOc1ccc(C)cc1[N+](=O)[O-]	0	0	0	0	0	0	-	-	-
CC(C)Oc1ccc(C(=O)/C(=C\c2cccs2)c2nc3ccccc3o2)cc1	0	0	0	0	0	0	0	0	0
Cc1cc(C)n2c(Nc3ccc4c(c3)OCCO4)c(-c3ccccc3)nc2n1	0	-11	0	0	0	0	39%	0	28%
Cc1ccc(-c2csc3nc(SCC(=O)Nc4ccc(Cl)c(C(=O)O)c4)[nH]c(=O)c23)cc1	0	0	0	0	0	0	-	-	-
CC(=O)N1N=C(c2ccc(Cl)cc2)OC1c1ccc(C(C)C)cc1 (stereo not given)	6	0	0	0	0	0	0	0	27.0%
Cc1ccc(S(=O)(=O)N2CCCCC2)cc1NC(=O)CSc1nc(N)cc(=O)[nH]1	-	-	-	-	0	-	-	-	-
O=C(c1ccc(Cn2cnnn2)cc1)N1CCCC(Nc2ccc(F)c(F)c2)C1 (stereo not given)	0	0	0	0	0	0	-	-	-
CCNC(=O)N(C)C[C@H]1N[C@@](Cc2ccccc2)(C(=O)OC)[C@H]2C(=O)N(C)C(=O)[C@@H]12	-	-	-	-	0	-	-	-	-
O=C(C1CC(c2cccc(Br)c2)=NO1)N1CCc2ccccc2C1 (stereo not given)	0	0	0	0	0	0	0	0	0
CC(=O)Nc1nc(S(=O)(=O)c2ccc(C)cc2)c(Cl)s1	0	0	0	0	0	0	-	-	-
O=C1CC(c2ccc(F)cc2)CC2=C1C(c1ccc([N+](=O)[O-])o1)Nc1ccccc1N2 (stereo not given)	0	0	0	0	0	0	-	-	-
O=C(CN1C(=O)C2C3C=CC(C3)C2C1=O)NCc1ccc2c(c1)OCO2 (stereo not given)	0	0	0	0	0	0	-	-	-
O=C(/C(=C/c1ccc(Cl)cc1)c1nc2ccccc2[nH]1)c1cccs1	6	-11	0	0	0	0	48%	0	41%
COc1ccc(OC)c(S(=O)(=O)N2CCC(C(=O)Nc3ccccc3)CC2)c1	0	0	0	0	0	0	-	-	-
CCOC(=O)c1c(C)nc(C)c(C(=O)OCC)c1-c1ccco1	0	0	0	0	0	0	-	-	-
COc1ccccc1N(CC(=O)N/N=C/c1ccc(OCC(=O)NCc2ccco2)cc1)S(=O)(=O)c1ccc(C)cc1	0	0	0	0	0	0	-	-	-
O=C(O)c1cc([N+](=O)[O-])ccc1C(=O)Nc1ccccc1	0	0	0	0	0	0	-	-	-
O=C(NC1CC2CCC(C1)N2Cc1nnnn1Cc1ccco1)NC12CC3CC(CC(C3)C1)C2 (stereo not given)	0	0	0	0	0	0	-	-	-
COc1cc2c(cc1N)-c1ccc(N)cc1C2	-	-	-	-	0	-	-	-	-
